Data from ChEMBL document CHEMBL3407409, “Synthesis of diethyl 4-substituted-2,6-dimethyl-1,4-dihydropyridine-3,5-dicarboxylates as a new series of inhibitors against yeast α-glucosidase” (Eur J Med Chem, 2015).
Active and inactive are the calls of the source. No cut-off for these calls is given here.

How the values were obtained:
3T3 = assay: Cytotoxicity against […] 3T3 cells by MTT assay; format: cell-based; details: Mus musculus, NIH3T3
Procedure, shortened: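 […] fibroblast 3T3 cells (2×10^5 cells/mL) grown overnight at 37 °C under CO2, then given serial dilutions (100–12.5 µg/mL) in DMEM with 5% FBS and penicillin/streptomycin. MTT (2 mg/mL in PBS) added for 4 h. Formazan dissolved in DMSO and read at 540 nm; viability taken as the OD ratio.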

Alpha-glucosidase MAL12 [1] = biological target: T1, Alpha-glucosidase MAL12 (Saccharomyces cerevisiae S288c, UniProt P53341); assay: Inhibition of Saccharomyces cerevisiae alpha-glucosidase using p-nitrophenyl alpha-D-glucopyranoside as substrate preincubated for 15 mins measured up to 30 mins by spectrophotometry
Procedure, shortened: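 Yeast enzyme 0.2 U/mL held with graded inhibitor levels for 15 min at 37 °C in 0.1 M phosphate buffer pH 6.8, DMSO 7% final; p-nitrophenyl α-D-glucopyranoside 0.7 mM final added, A400 followed up to 30 min. DMSO-only control; % inhibition = 100 − (OD test/OD control) × 100.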

Serpentes = assay: Inhibition of snake venom phosphodiesterase-1 using bis-(p-nitropheny1) phosphate as substrate preincubated for 30 mins by spectrophotometry
Procedure, shortened: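 Snake venom enzyme, 0.000742 U/well final, in 33 mM Tris–HCl pH 8.8 with 30 mM Mg-acetate. Pre-incubated 30 min with test samples. Substrate bis-(p-nitrophenyl) phosphate at 0.33 mM. Rate of p-nitrophenol release (change in OD/min) followed at 410 nm, 37 °C, in microplate format. Cysteine and EDTA used as positive controls. Run in triplicate.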

[2] = biological target: T2, Beta-glucuronidase (Homo sapiens) (UniProt P08236); assay: Inhibition of beta-glucuronidase (unknown origin) using p-nitrophenyl-beta-D-glucuronide as substrate preincubated for 30 mins by spectrophotometry
T2 sequence (whole entry): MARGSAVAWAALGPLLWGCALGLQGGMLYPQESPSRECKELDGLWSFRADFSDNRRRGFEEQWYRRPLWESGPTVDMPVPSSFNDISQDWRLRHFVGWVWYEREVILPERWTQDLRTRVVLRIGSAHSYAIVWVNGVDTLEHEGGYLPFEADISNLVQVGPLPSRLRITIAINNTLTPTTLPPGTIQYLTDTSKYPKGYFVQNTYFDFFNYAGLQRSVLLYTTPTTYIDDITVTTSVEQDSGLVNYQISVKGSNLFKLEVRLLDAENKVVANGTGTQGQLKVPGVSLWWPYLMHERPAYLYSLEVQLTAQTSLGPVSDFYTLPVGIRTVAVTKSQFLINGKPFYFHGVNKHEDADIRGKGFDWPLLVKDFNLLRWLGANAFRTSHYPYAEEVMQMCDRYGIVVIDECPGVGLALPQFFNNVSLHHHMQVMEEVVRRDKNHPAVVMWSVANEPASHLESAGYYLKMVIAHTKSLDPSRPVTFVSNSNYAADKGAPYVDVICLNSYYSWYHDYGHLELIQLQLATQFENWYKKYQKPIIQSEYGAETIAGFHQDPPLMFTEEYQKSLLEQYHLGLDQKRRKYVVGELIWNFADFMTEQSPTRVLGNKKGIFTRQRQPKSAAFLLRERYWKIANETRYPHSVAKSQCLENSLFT
Procedure, shortened: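 Enzyme (1 U) in 0.1 M acetate buffer held with compound (DMSO 2% final) at 37 °C for 30 min. Then 0.4 mM p-nitrophenyl-β-D-glucuronide added and p-nitrophenol read at 405 nm. Run in triplicate.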

[3] = biological target: Carbonic anhydrase 2 (Bos taurus) (UniProt P00921); assay: Inhibition of purified bovine erythrocyte carbonic anhydrase 2 using 4-PNA as substrate preincubated for 15 mins by spectrophotometry
Procedure, shortened: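 Bovine erythrocyte CA-II (0.1 mg/mL stock) in 20 mM HEPES-Tris pH 7.4, DMSO 10% final, preincubated with compound for 15 min. Reaction started with 0.7 mM 4-nitrophenyl acetate (in ethanol). 4-Nitrophenol read at 400 nm each minute for 30 min. Triplicates at several concentrations.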

Alpha-glucosidase MAL12 [4] = biological target: T1, Alpha-glucosidase MAL12; assay: Non-competitive inhibition of Saccharomyces cerevisiae alpha-glucosidase using p-nitrophenyl alpha-D-glucopyranoside as substrate preincubated for 15 mins by Lineweaver-Burk plot method
Procedure, shortened: (§1)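 Kinetics on the yeast enzyme: 1/rate plotted against 1/substrate (Lineweaver-Burk) at several inhibitor levels, e.g. 60, 70 and 80 µM, to see effects on Km and Vmax. Ki taken from a replot of Lineweaver-Burk slopes against inhibitor concentration and checked by Dixon plot (1/rate against inhibitor concentration). Points are the mean of three experiments.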

[5] = biological target: Oligo-1,6-glucosidase IMA1 (Saccharomyces cerevisiae S288c) (UniProt P53051); assay: Ratio of acarbose IC50 to compound IC50 for Saccharomyces cerevisiae alpha-glucosidase using p-nitrophenyl alpha-D-glucopyranoside as substrate preincubated for 15 mins measured up to 30 mins by spectrophotometry
[6] = biological target: Oligo-1,6-glucosidase IMA1 (Saccharomyces cerevisiae S288c) (UniProt P53051); assay: Non-competitive inhibition of Saccharomyces cerevisiae alpha-glucosidase using p-nitrophenyl alpha-D-glucopyranoside as substrate preincubated for 15 mins by Dixon plot method; procedure, shortened: as §1
Alpha-glucosidase MAL12 [7] = biological target: T1, Alpha-glucosidase MAL12; assay: Competitive inhibition of Saccharomyces cerevisiae alpha-glucosidase using p-nitrophenyl alpha-D-glucopyranoside as substrate preincubated for 15 mins by Lineweaver-Burk plot method

Sequence of Oligo-1,6-glucosidase IMA1 (Saccharomyces cerevisiae S288c) (P53051 whole entry): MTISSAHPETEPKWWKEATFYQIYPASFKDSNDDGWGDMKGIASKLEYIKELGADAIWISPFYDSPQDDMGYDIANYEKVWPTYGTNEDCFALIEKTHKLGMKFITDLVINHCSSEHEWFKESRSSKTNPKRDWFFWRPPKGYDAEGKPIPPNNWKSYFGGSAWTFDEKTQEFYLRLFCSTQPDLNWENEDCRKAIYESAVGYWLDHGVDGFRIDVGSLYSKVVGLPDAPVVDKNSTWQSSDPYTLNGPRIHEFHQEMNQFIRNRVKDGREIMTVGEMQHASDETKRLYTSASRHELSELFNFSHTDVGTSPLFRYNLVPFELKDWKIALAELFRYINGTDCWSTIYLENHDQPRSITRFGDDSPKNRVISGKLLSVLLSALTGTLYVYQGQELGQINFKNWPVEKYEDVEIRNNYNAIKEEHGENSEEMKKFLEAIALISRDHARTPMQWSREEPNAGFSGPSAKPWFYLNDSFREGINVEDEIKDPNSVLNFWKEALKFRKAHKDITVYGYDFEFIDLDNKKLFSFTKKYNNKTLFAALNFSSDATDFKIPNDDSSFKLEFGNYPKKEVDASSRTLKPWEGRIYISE
T1 sequence (P53341 whole entry): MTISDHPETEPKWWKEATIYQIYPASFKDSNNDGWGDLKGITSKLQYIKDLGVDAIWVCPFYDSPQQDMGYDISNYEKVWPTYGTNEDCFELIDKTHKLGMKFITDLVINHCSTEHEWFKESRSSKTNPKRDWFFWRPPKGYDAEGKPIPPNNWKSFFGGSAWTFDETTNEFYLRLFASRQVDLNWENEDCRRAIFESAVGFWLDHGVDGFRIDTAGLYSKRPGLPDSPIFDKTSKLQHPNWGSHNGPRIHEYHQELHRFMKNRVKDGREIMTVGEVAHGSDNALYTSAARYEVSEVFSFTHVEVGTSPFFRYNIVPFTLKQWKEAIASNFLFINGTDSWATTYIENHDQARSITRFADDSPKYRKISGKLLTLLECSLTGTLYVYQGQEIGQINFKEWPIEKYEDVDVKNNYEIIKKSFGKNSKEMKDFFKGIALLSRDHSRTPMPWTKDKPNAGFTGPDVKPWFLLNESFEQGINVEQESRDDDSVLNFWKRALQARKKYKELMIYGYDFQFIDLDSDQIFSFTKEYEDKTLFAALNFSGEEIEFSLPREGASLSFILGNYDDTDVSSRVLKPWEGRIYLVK
Sequence of Carbonic anhydrase 2 (Bos taurus) (P00921 2-260 limits assumed): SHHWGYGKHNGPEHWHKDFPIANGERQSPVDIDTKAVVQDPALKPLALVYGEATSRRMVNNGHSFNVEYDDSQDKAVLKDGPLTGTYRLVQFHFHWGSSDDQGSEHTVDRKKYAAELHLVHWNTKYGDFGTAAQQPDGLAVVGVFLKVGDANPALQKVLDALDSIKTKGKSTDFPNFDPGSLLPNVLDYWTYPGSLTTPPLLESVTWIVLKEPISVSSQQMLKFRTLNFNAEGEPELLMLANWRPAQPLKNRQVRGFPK

CCOC(=O)C1=C(C)NC(C)=C(C(=O)OCC)C1c1ccc(SC)cc1
IC50 (3T3): > 30 µM | IC50 (Alpha-glucosidase MAL12 [1]): 97.4 µM

CCOC(=O)C1=C(C)NC(C)=C(C(=O)OCC)C1c1ccc(O)c(O)c1
IC50 (3T3): 28.6 µM | IC50 (Alpha-glucosidase MAL12 [1]): 274 µM

CCOC(=O)C1=C(C)NC(C)=C(C(=O)OCC)C1c1ccccc1F
IC50 (3T3): > 30 µM | IC50 (Alpha-glucosidase MAL12 [1]): 60.2 µM

CCCCC1C(C(=O)OCC)=C(C)NC(C)=C1C(=O)OCC
IC50 (Alpha-glucosidase MAL12 [1]): 122 µM

CCOC(=O)C1=C(C)NC(C)=C(C(=O)OCC)C1c1ccc(OC)cc1
inhibition (Serpentes): 8.1% | IC50 (3T3): > 30 µM | inhibition [2]: 12.4% | IC50 (Alpha-glucosidase MAL12 [1]): 65.1 µM | inhibition [3]: inactive

CCOC(=O)C1=C(C)NC(C)=C(C(=O)OCC)C1CCc1ccccc1
IC50 (3T3): 26.7 µM | IC50 (Alpha-glucosidase MAL12 [1]): 112 µM

CCOC(=O)C1=C(C)NC(C)=C(C(=O)OCC)C1c1cccc([N+](=O)[O-])c1
inhibition (Serpentes): 11.4% | IC50 (3T3): > 30 µM | Ki (Alpha-glucosidase MAL12 [4]): 25 µM | Ratio IC50 [5]: 26 | inhibition [2]: 22.3% | IC50 (Alpha-glucosidase MAL12 [1]): 35 µM | inhibition [6]: Active | inhibition [3]: 11.7%

CCOC(=O)C1=C(C)NC(C)=C(C(=O)OCC)C1c1ccc(OCC)cc1
IC50 (3T3): > 30 µM | IC50 (Alpha-glucosidase MAL12 [1]): 124 µM

CCOC(=O)C1=C(C)NC(C)=C(C(=O)OCC)C1c1ccc(Cl)cc1
IC50 (3T3): 27.9 µM | IC50 (Alpha-glucosidase MAL12 [1]): 72.4 µM

CCOC(=O)C1=C(C)NC(C)=C(C(=O)OCC)C1c1ccc([N+](=O)[O-])cc1
inhibition (Serpentes): 20.3% | IC50 (3T3): > 30 µM | Ratio IC50 [5]: 18 | inhibition [2]: 14.1% | Ki (Alpha-glucosidase MAL12 [7]): 66 µM | IC50 (Alpha-glucosidase MAL12 [1]): 51 µM | inhibition [3]: 9.7%

CCOC(=O)C1=C(C)NC(C)=C(C(=O)OCC)C1c1ccc(C)cc1
IC50 (3T3): > 30 µM | IC50 (Alpha-glucosidase MAL12 [1]): 118 µM

CCOC(=O)C1=C(C)NC(C)=C(C(=O)OCC)C1c1cccs1
inhibition (Serpentes): 8% | IC50 (3T3): > 30 µM | inhibition [2]: inactive | IC50 (Alpha-glucosidase MAL12 [1]): 74.3 µM | inhibition [3]: inactive
